{
  "source": "paper PMC2773842",
  "about": "(Cellular and Molecular Life Sciences: CMLS, 2006)",
  "key": {"[1]": {"biological_target": "insulin-insulin interactions (chip-bound insulin) (Homo sapiens, UniProt P01308)", "sequence (P01308 25-54 limits assumed)": "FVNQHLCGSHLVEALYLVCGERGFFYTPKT", "sequence (P01308 90-110 limits assumed)": "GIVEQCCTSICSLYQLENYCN", "assay_type": "binding", "settings": "peptide mixed with insulin analyte", "in_short": "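Biacore SPR with insulin immobilized either C-terminally (surface thiol coupling, up to 5000 RU) or N-terminally (amine coupling, up to 1000 RU). Test peptide was premixed with insulin analyte at 1, 5, 10 and 20 µM and flowed at 20 µl/min. Running buffer was 10 mM Na citrate pH 5 with 100 mM NaCl and 0.005% SP20. Curves are averages of three runs after blank subtraction.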"}, "insulin hexamer": {"biological_target": "insulin hexamer (Homo sapiens, UniProt P01308)", "sequence (P01308 25-54 limits assumed)": "as the sequence (P01308 25-54 limits assumed) above", "assay": "ESI-MS analysis of insulin oligomer states in insulin/C-peptide mixtures"}, "chip-bound C-peptide": {"biological_target": "T1, chip-bound C-peptide (Homo sapiens, UniProt P01308)", "T1 sequence (P01308 57-87 limits assumed)": "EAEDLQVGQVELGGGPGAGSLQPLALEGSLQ", "assay": "SPR binding of C-peptide in solution to chip-bound C-peptide", "in_short": "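Peptide was immobilised on the sensor chip by surface thiol coupling via the C-terminus (up to 5000 RU) or amine coupling via the N-terminus (up to 1000 RU). The same peptide was run as analyte at 20 µl/min, diluted from a 600 µM stock in H2O/HCl pH 5. Running buffers spanned pH 3–7 (citrate, bis-Tris or Tris/HCl, 10 mM) with 100 mM NaCl and 0.005% SP20.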"}},
  "data": [
    {"substance": "C-peptide", "values": [
      {"measurement": "effect on rate of dissociation in insulin-insulin SPR", "setting": "[1]", "result": "slightly reduce the rate of dissociation"},
      {"measurement": "effects on insulin in ESI-MS compared with scrambled C-peptide", "setting": "insulin hexamer; at low peptide concentrations", "result": "slightly more effects on insulin than scrambled C-peptide"},
      {"measurement": "insulin hexamer signals in ESI mass spectra", "setting": "insulin hexamer; nano-ESI-MS, pH 5, insulin 30 µM and C-peptide 30 µM (1:1)", "result": "markedly decreased from their level in insulin solutions to an absence in insulin-C-peptide mixtures"},
      {"measurement": "binding of C-peptide in solution to chip-bound C-peptide", "setting": "chip-bound C-peptide", "result": "no evidence for such binding"}
    ]}
  ]
}
